Results published in PMC8481180 (Clinical Drug Investigation, 2021).
Entries after “also recorded” stand apart in the source; their conditions may differ. Where two headings read alike, the source gives them in different places.

What was measured:
[1] = format: in vivo, human; conditions: for Tmax: median (range)
In short: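 Oral suspension given fasted (10 h overnight), 6 subjects per dose. Blood (2 mL, K₂-EDTA) was taken pre-dose and 0.5–48 h after the first and Day-10 doses. Day-10 urine was collected pre-dose and over 0–3, 3–6, 6–12 and 12–24 h. Analysis used validated methods and non-compartmental methods with actual sampling times. AUC was by log-linear trapezoidal rule.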

[2] = Pharmacokinetics in healthy non-Japanese subjects; format: in vivo, human; conditions: for AUCτ, non-Japanese geometric mean, body weight normalized to 70 kg: Day 10
[3] = Comparison of pharmacokinetics, Japanese versus non-Japanese subjects; format: in vivo, human; conditions: Day 10
In short: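 Day-10 Japanese multiple-dose pharmacokinetic parameters were compared with a prior Phase I non-Japanese study (MAD part). Parameters were log-transformed to give geometric mean ratios with 90% confidence intervals. Cmax and AUCτ were also normalised to 70 kg body weight. Six subjects per cohort.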

LTE4 in urine = assay: Creatine-normalized urine LTE4 quantification; format: in vivo, human
In short: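 Urinary LTE₄ was normalised to creatinine. On Days 1 and 10, samples were a pre-dose spot, pooled 0–3, 3–6, 6–9 and 9–12 h collections, and spots at 24 and 36 h. Only pre-dose spots were taken on Days 3–9. Inhibition was related to plasma exposure after oral doses of 60–600 mg.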

[4] = Clinical safety and tolerability in healthy Japanese subjects; format: in vivo, human
In short: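 Randomised, placebo-controlled: four cohorts of 8 (6 active, 2 placebo) received an oral amorphous suspension once on Day 1, then once daily on Days 3–10, fasted. Assessments were adverse events, vital signs, ECG, telemetry and routine clinical laboratory tests. They were taken before and at scheduled times after dosing and at follow-up 7–10 days after the final dose.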

[5] = cited from earlier work
[6] = SMAD study, fasting and fed healthy volunteers; cited from earlier work
[7] = Japanese, 60 mg OD, Day 1, geometric mean (CV%)
[8] = Japanese, 60 mg OD, Day 10, geometric mean (CV%)
[9] = Japanese, 180 mg OD, Day 1, geometric mean (CV%)
[10] = Japanese, 180 mg OD, Day 10, geometric mean (CV%)
[11] = Japanese, 360 mg OD, Day 1, geometric mean (CV%)
[12] = Japanese, 360 mg OD, Day 10, geometric mean (CV%)
[13] = Japanese, 600 mg OD, Day 1, geometric mean (CV%)
[14] = Japanese, 600 mg OD, Day 10, geometric mean (CV%)

Cc1cc(-c2ccc(C(=O)[C@@H]3CCCC[C@H]3C(=O)Nc3cnn4c3C(=O)NCC4)cc2)n[nH]1 [AZD5718]
AUCτ, Japanese geometric mean, body weight normalized to 70 kg ([1]; 60 mg, Day 10): 1056.0 nmol·h/L
AUCτ, Japanese geometric mean, body weight normalized to 70 kg ([1]; 180 mg, Day 10): 5896.7 nmol·h/L
AUCτ, Japanese geometric mean, body weight normalized to 70 kg ([1]; 360 mg, Day 10): 14,981.4 nmol∙h/L
AUCτ, Japanese geometric mean, body weight normalized to 70 kg ([1]; 600 mg, Day 10): 25,893.0 nmol∙h/L
Cmax ([1]; Japanese, 60 mg OD oral suspension, Day 1, geometric mean (CV%), n = 6): 140 nM
AUCτ [1, 7]: 862.9 (35.8) nmol∙h/L
CL/F [1, 7]: 142.1 (33.5) L/h
t½ [1, 7]: 10.1 (44.0) h
Tmax ([1]; Japanese, 60 mg OD, Day 1): 1.0 (1.0, 3.0) h
AUCτ [1, 8]: 1140.5 (25.5) nmol∙h/L
CL/F [1, 8]: 117.8 (25.5) L/h
CLR [1, 8]: 0.8 (22.5) L/h
Cmax [1, 8]: 159 nM
t½ [1, 8]: 12.8 (47.0) h
Tmax ([1]; Japanese, 60 mg OD, Day 10): 2.0 (1.0, 3.0) h
AUCτ [1, 9]: 4739.4 (33.3) nmol∙h/L
CL/F [1, 9]: 82.2 (35.8) L/h
Cmax [1, 9]: 1280 nM
t½ [1, 9]: 8.5 (47.9) h
Tmax ([1]; Japanese, 180 mg OD, Day 1): 1.0 (0.5, 2.0) h
AUCτ [1, 10]: 6724.5 (32.0) nmol∙h/L
CL/F [1, 10]: 60.0 (32.0) L/h
CLR [1, 10]: 0.8 (38.4) L/h
Cmax [1, 10]: 1570 nM
t½ [1, 10]: 8.6 (23.6) h
Tmax ([1]; Japanese, 180 mg OD, Day 10): 1.5 (1.0, 2.0) h
AUCτ [1, 11]: 8971.1 (47.6) nmol∙h/L
CL/F [1, 11]: 84.3 (51.7) L/h
Cmax [1, 11]: 2200 nM
t½ [1, 11]: 15.0 (100.5) h
Tmax ([1]; Japanese, 360 mg OD, Day 1): 1.0 (1.0, 2.1) h
AUCτ [1, 12]: 15,847.3 (47.8) nmol∙h/L
CL/F [1, 12]: 50.9 (47.8) L/h
CLR [1, 12]: 0.9 (21.0) L/h
Cmax [1, 12]: 3460 nM
t½ [1, 12]: 10.5 (29.1) h
Tmax ([1]; Japanese, 360 mg OD, Day 10): 2.0 (1.0, 3.0) h
AUCτ [1, 13]: 17,592.6 (39.9) nmol∙h/L
CL/F [1, 13]: 74.1 (40.0) L/h
Cmax [1, 13]: 5180 nM
t½ [1, 13]: 7.4 (25.5) h
Tmax ([1]; Japanese, 600 mg OD, Day 1): 1.0 (1.0, 2.0) h
AUCτ [1, 14]: 27,349.3 (48.8) nmol∙h/L
CL/F [1, 14]: 49.1 (48.8) L/h
CLR [1, 14]: 0.8 (16.8) L/h
Cmax [1, 14]: 6150 nM
t½ [1, 14]: 8.5 (35.1) h
Tmax ([1]; Japanese, 600 mg OD, Day 10): 1.0 (1.0, 2.0) h
Tmax (median) across doses ([1]; Japanese, 60–600 mg oral, fasted): 1 to 2 h
accumulation in AUCτ ([1]; Japanese, Day 10 versus Day 1, all doses): 32–77%
time to steady-state plasma concentrations ([1]; Japanese, once-daily dosing): 3 to 4 days
Cmax ([1]; read-out: Cmax, Japanese geometric mean, body weight normalized to 70 kg, 60 mg, Day 10): 147 nM
Cmax ([1]; read-out: Cmax, Japanese geometric mean, body weight normalized to 70 kg, 180 mg, Day 10): 1370 nM
Cmax ([1]; read-out: Cmax, Japanese geometric mean, body weight normalized to 70 kg, 360 mg, Day 10): 3270 nM
Cmax ([1]; read-out: Cmax, Japanese geometric mean, body weight normalized to 70 kg, 600 mg, Day 10): 5820 nM
AUCτ, non-Japanese geometric mean, body weight normalized to 70 kg ([2]; 60 mg): 1464.7 nmol·h/L
AUCτ, non-Japanese geometric mean, body weight normalized to 70 kg ([2]; 180 mg): 5837.1 nmol·h/L
AUCτ, non-Japanese geometric mean, body weight normalized to 70 kg ([2]; 360 mg): 14,647.6 nmol∙h/L
AUCτ, non-Japanese geometric mean, body weight normalized to 70 kg ([2]; 600 mg): 24,956.5 nmol∙h/L
Cmax ([2]; read-out: Cmax, non-Japanese geometric mean, body weight normalized to 70 kg, 60 mg, Day 10): 232 nM
Cmax ([2]; read-out: Cmax, non-Japanese geometric mean, body weight normalized to 70 kg, 180 mg, Day 10): 1420 nM
Cmax ([2]; read-out: Cmax, non-Japanese geometric mean, body weight normalized to 70 kg, 360 mg, Day 10): 3680 nM
Cmax ([2]; read-out: Cmax, non-Japanese geometric mean, body weight normalized to 70 kg, 600 mg, Day 10): 6130 nM
AUCτ GMR Japanese versus non-Japanese, % (90% CI) ([3]; 60 mg): 82 (63–108) %
AUCτ GMR Japanese versus non-Japanese, % (90% CI), body weight normalized to 70 kg ([3]; 60 mg): 72 (55–95) %
Cmax GMR Japanese versus non-Japanese, % (90% CI) ([3]; 60 mg): 72 (54–97) %
Cmax GMR Japanese versus non-Japanese, % (90% CI), body weight normalized to 70 kg ([3]; 60 mg): 63 (48–84) %
AUCτ GMR Japanese versus non-Japanese, % (90% CI) ([3]; 180 mg): 131 (88–196) %
AUCτ GMR Japanese versus non-Japanese, % (90% CI), body weight normalized to 70 kg ([3]; 180 mg): 101 (71–144) %
Cmax GMR Japanese versus non-Japanese, % (90% CI) ([3]; 180 mg): 126 (82–195) %
Cmax GMR Japanese versus non-Japanese, % (90% CI), body weight normalized to 70 kg ([3]; 180 mg): 97 (65–145) %
AUCτ GMR Japanese versus non-Japanese, % (90% CI) ([3]; 360 mg): 124 (83–186) %
AUCτ GMR Japanese versus non-Japanese, % (90% CI), body weight normalized to 70 kg ([3]; 360 mg): 102 (70–149) %
Cmax GMR Japanese versus non-Japanese, % (90% CI) ([3]; 360 mg): 108 (72–162) %
Cmax GMR Japanese versus non-Japanese, % (90% CI), body weight normalized to 70 kg ([3]; 360 mg): 89 (60–131) %
AUCτ GMR Japanese versus non-Japanese, % (90% CI) ([3]; 600 mg): 118 (73–190) %
AUCτ GMR Japanese versus non-Japanese, % (90% CI), body weight normalized to 70 kg ([3]; 600 mg): 104 (69–156) %
Cmax GMR Japanese versus non-Japanese, % (90% CI) ([3]; 600 mg): 108 (66–178) %
Cmax GMR Japanese versus non-Japanese, % (90% CI), body weight normalized to 70 kg ([3]; 600 mg): 95 (64–142) %
time at which level of full LTE4 inhibition achieved (LTE4 in urine; Japanese, after the first dose, all doses): 8 h
sustained reduction in LTE4 in urine (LTE4 in urine; Japanese, all doses): above 80%
inhibition of LTE4 in urine after the first dose (LTE4 in urine; Japanese, all doses (60–600 mg)): > 80%
time of maximum reduction in LTE4 in urine post-dose (LTE4 in urine; after first dose, both Japanese and non-Japanese subjects): ≤ 12 h
urinary LTE4 inhibition versus AZD5718 exposure (LTE4 in urine; single and multiple doses, at plasma concentrations in the lower nM range): > 80%
serious adverse events ([4]; Japanese, 60, 180, 360, 600 mg): No serious AEs
vital signs, ECG, telemetry, laboratory results ([4]; Japanese, all doses): no clinically significant trends
tolerability ([4]; Japanese, single and multiple oral doses 60, 180, 360, 600 mg): No clinically relevant safety and tolerability findings; also recorded: safe, well tolerated
time to steady-state levels ([5]; SMAD study, once-daily dosing): 2 to 3 days
terminal half-life ([5]; SMAD study): 10 h
AUCτ, non-Japanese geometric mean ([5]; non-Japanese, 60 mg multiple dosing, Day 10): 1386.3 nmol·h/L
AUCτ, non-Japanese geometric mean ([5]; non-Japanese, 180 mg multiple dosing, Day 10): 5128.4 nmol·h/L
AUCτ, non-Japanese geometric mean ([5]; non-Japanese, 360 mg multiple dosing, Day 10): 12,764.7 nmol∙h/L
AUCτ, non-Japanese geometric mean ([5]; non-Japanese, 600 mg multiple dosing, Day 10): 23,175.0 nmol∙h/L
Cmax ([5]; read-out: Cmax, non-Japanese geometric mean, non-Japanese, 60 mg multiple dosing, Day 10): 220 nM
tolerability [6]: well tolerated
